Results reported in ChEMBL document CHEMBL2150931, “Design, synthesis, and biological activity of a novel series of human sirtuin-2-selective inhibitors” (J Med Chem, 2012).
Active and inactive are the calls of the source. The rule behind the calls is not given here.

Assays:
[1] = target: T1, NAD-dependent protein deacetylase sirtuin-1 (Homo sapiens) (UniProt Q96EB6); conditions: HCT-116, 10 uM
T1 sequence (whole entry): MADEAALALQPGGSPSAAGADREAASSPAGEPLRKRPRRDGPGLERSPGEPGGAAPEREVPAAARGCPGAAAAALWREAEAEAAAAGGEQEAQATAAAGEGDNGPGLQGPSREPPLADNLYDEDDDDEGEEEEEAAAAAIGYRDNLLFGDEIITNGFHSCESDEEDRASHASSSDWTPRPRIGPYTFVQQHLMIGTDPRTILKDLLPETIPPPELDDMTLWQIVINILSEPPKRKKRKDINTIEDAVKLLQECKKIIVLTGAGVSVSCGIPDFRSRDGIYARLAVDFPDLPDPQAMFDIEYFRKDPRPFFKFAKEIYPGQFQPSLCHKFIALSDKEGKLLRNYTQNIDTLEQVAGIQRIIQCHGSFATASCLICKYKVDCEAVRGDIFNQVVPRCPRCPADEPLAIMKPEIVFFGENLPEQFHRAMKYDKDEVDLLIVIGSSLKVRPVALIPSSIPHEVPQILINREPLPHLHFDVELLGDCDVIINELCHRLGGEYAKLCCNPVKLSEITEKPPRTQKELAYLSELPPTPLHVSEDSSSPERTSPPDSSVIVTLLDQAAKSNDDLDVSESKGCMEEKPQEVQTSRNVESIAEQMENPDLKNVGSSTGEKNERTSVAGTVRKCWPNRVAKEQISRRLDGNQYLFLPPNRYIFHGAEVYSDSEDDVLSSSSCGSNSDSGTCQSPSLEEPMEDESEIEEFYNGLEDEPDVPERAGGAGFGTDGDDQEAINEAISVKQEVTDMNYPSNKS

[2] = target: T2, NAD-dependent protein deacetylase sirtuin-2 (Homo sapiens) (UniProt Q8IXJ6); conditions: HCT-116, 10 uM
T2 sequence (whole entry): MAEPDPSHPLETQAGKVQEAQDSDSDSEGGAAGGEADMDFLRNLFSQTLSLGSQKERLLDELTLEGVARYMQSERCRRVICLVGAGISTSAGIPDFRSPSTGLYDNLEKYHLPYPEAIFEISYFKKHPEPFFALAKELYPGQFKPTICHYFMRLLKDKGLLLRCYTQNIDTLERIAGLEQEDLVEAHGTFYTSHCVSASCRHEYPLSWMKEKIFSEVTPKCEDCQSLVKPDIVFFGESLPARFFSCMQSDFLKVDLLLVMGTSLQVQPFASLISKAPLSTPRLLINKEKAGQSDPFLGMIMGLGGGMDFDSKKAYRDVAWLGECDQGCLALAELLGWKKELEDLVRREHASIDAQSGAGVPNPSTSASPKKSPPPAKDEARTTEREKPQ

[3] = target: T3, NAD-dependent protein deacetylase sirtuin-1 (Homo sapiens, UniProt Q96EB6); assay: Inhibition of human recombinant SIRT1 using Fluor de Lys-SIRT as substrate incubated for 60 mins prior to substrate addition measured after 60 mins by fluorimetric analysis
T3 sequence (Q96EB6 whole entry): T1 sequence (whole entry)
Outline: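 Human recombinant SIRT1 run the same way: 60 min at 37 °C with 1 mM NAD⁺ and serial compound dilutions, then 25 μM Fluor de Lys-SIRT substrate for 60 min. Stopped with nicotinamide-containing Developer II and read 45 min later at ex 360/em 460 nm. IC₅₀ from logit regression of % inhibition vs control; means of ≥3 experiments.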

[4] = target: T1, NAD-dependent protein deacetylase sirtuin-1 (Homo sapiens); assay: Inhibition of human recombinant SIRT1 using Fluor de Lys-SIRT as substrate at 100 uM incubated for 60 mins prior to substrate addition measured after 60 mins by fluorimetric analysis
Outline: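 Single-point SIRT1 test at 100 μM compound. Human recombinant enzyme with 1 mM NAD⁺ at 37 °C for 60 min, then 25 μM Fluor de Lys-SIRT substrate for 60 min. Stopped with nicotinamide developer; fluorescence read at 360/460 nm after 45 min. Inhibition expressed as % relative to uninhibited control wells.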

[5] = target: T4, NAD-dependent protein deacetylase sirtuin-2 (Homo sapiens, UniProt Q8IXJ6); assay: Inhibition of human recombinant SIRT2 using Fluor de Lys-SIRT as substrate incubated for 60 mins prior to substrate addition measured after 60 mins by fluorimetric analysis
T4 sequence (Q8IXJ6 whole entry): T2 sequence (whole entry)
Outline: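 Human recombinant SIRT2 preincubated with 1 mM NAD⁺ and serial compound dilutions for 60 min at 37 °C, then 25 μM Fluor de Lys-SIRT substrate added. Reaction stopped at 60 min with Developer II containing nicotinamide. Fluorescence read 45 min later at ex 360/em 460 nm. % inhibition taken against control wells. IC₅₀ obtained by regression of log[Inh] vs logit % inhibition; means of ≥3 experiments.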

SMILES	inhibition [1]	inhibition [2]	IC50 [3] [µM]	inhibition [4] [%]	IC50 [5] [µM]
NC(=O)C1CCCc2c1[nH]c1ccc(Cl)cc21 (stereo unspecified)	Active	–	–	–	–
N#C/C(=C\c1ccc(-c2cc(Cl)ccc2Cl)o1)C(=O)Nc1cccc2ncccc12	–	Active	30	–	–
NC(=O)c1ccccc1Nc1ccc(OCc2ccccc2)cc1	–	–	> 100	13	33
